This assay has as its target NAD-dependent protein deacylase sirtuin-5, mitochondrial (Homo sapiens, UniProt Q9NXA8). Description: Inhibition of SIRT5. The gist of the method:
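Recombinant SIRT5 at 50 ng/well (~30 nM, 50 μL) with succinyllysine AMC substrate and NAD in Tris-Cl pH 8.0/BSA buffer. Inhibitor dilutions were prepared in assay buffer from DMSO stocks. IC50 from nonlinear regression of dose–response, two assays in duplicate.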

pIC50: −log10 of the molar value.

A word on the pIC50: it is the IC50 on a negative log10 scale, so that one unit is a factor of ten. A lower pIC50 goes with a large IC50.

NAD-dependent protein deacylase sirtuin-5, mitochondrial, sequence (Q9NXA8 whole entry): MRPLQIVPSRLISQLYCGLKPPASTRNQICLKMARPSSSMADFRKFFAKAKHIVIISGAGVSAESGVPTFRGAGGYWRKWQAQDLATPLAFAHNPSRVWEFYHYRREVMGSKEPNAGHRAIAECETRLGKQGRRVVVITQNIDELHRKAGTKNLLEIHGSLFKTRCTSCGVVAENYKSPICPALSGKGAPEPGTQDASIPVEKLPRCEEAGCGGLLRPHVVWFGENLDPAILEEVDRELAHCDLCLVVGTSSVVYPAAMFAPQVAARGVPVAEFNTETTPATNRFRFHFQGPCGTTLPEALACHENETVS

`O=C(O)CCCc1ccccc1`: the pIC50 is less than 4.00.

In turn, `O=C(CCCCCCC(=O)Nc1ccccc1)NO` [VORINOSTAT] showed a pIC50 of less than 4.00.

Consider `N#C/C(=C\c1ccc(-c2cc(Cl)ccc2Cl)o1)C(=O)Nc1cccc2ncccc12`, for which the pIC50 is less than 4.00.

The compound `CC(NC(=O)c1ccccc1/N=C/c1c(O)ccc2ccccc12)c1ccccc1` (centres undefined) [SIRTINOL] had a pIC50 of less than 4.00.
